Source: ChEMBL document CHEMBL4732044, “Discovery of a promising agent IQZ23 for the treatment of obesity and related metabolic disorders” (Eur J Med Chem, 2020)
pEC50: −log10 of the molar value. Values after ≈ are worked out from the molar mass of the structure shown. Active and inactive are the calls of the source. The rule behind the calls is not given here.

Experiments:
3T3-L1 [1] = experiment: Lipid lowering activity in mouse 3T3-L1 cells assessed as reduction in adipogenic cocktail-induced triglyceride levels incubated for 6 days by GPO-POD assay; format: functional, cell-based; conditions: for Activity: dose 1-5 µM, time 6.0 day; for pEC50: 3T3-L1, 144 h
Summary of the method: (§1)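 Confluent 3T3-L1 cells were treated from day 0 in cocktail (IBMX, dexamethasone, insulin) for 3 days, then re-dosed in insulin medium for 3 more days. For dose–response, concentrations were 0–10 µM (0.01, 0.1, 0.3, 1, 3, 10). On day 6, cells were lysed in 0.2% Triton X-100 and TG was measured by GPO-POD and normalized to BCA protein as % of control. EC50 was fitted from the dose–response. N = 4.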

3T3-L1 [2] = experiment: Lipid lowering activity in mouse 3T3-L1 cells assessed as reduction in adipogenic cocktail-induced triglyceride levels at 1 to 5 uM incubated for 6 days by GPO-POD assay relative to control; format: functional; conditions: dose 1-5 µM, time 6.0 day; summary of the method: as §1
3T3-L1 [3] = experiment: Lipid lowering activity in mouse 3T3-L1 cells assessed as adipogenic cocktail-induced triglyceride levels at 1 uM incubated for 6 days by GPO-POD assay relative to control; format: functional; conditions: time 6 day; summary of the method: as §1
[4] = Stability in Sprague-Dawley rat liver microsomes assessed as rate constant […] up to 60 mins in presence of NADPH by LC-MS/MS analysis; format: ADME, Microsome
3T3-L1 [5] = experiment: Lipid lowering activity in mouse 3T3-L1 cells assessed as reduction in adipogenic cocktail-induced triglyceride levels at 1 uM incubated for 6 days by GPO-POD assay relative to control; format: functional; design: scale not given: the % may be the effect or the level left; conditions: time 6 day; summary of the method: as §1
3T3-L1 [6] = experiment: Lipid lowering activity in mouse 3T3-L1 cells assessed as reduction in adipogenic cocktail-induced triglyceride levels at 1 uM incubated for 6 days by Oil-red O staining based assay; format: functional, cell-based; conditions: time 6.0 day
Summary of the method: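 Differentiating 3T3-L1 cells were treated at 1 µM for 6 days, then washed with PBS and fixed in 4% formaldehyde for 1 h. Cells were stained with 0.3% Oil Red O for 30 min at room temperature in the dark and imaged at ×200.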

[7] = Half life in Sprague-Dawley rat liver microsomes assessed as rate constant […] up to 60 mins in presence of NADPH by LC-MS/MS analysis; format: ADME, Microsome
3T3-L1 [8] = experiment: Cytotoxicity against mouse 3T3-L1 cells assessed as change in LDH releasing level at 5 uM after 6 days by LDH releasing assay; format: cell-based; conditions: 3t3-l1, 144 h, time 6 day
Summary of the method: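 Differentiating 3T3-L1 cells were treated at 5 µM for 6 days. Plates were centrifuged and LDH activity in the supernatant was read at 490 nm. Release was expressed as fold = (treated − blank)/(control − blank), with untreated cells as blank and vehicle-differentiated control set to 1.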

3T3-L1 [9] = experiment: Inhibition of mouse 3T3-L1 cells adipocyte differentiation assessed as reduction in adipogenic cocktail-induced PPARgamma mRNA expression after 24 hrs by RT-qPCR analysis; format: functional, cell-based; conditions: dose 0.01-1 µM
Summary of the method: (§2)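 Confluent 3T3-L1 preadipocytes received differentiation cocktail (0.5 mM IBMX, 100 ng/mL dexamethasone, 2 µg/mL insulin) with compound (0.01–1 µM; metformin 1 mM) for 24 h. mRNA was measured by SYBR Green RT-qPCR (30 cycles), normalized to β-actin, with the differentiated control set to 1. N = 4 independent experiments.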

3T3-L1 [10] = experiment: Inhibition of mouse 3T3-L1 cells adipocyte differentiation assessed as reduction in adipogenic cocktail-induced C/EBPbeta mRNA expression after 24 hrs by RT-qPCR analysis; format: functional, cell-based; conditions: dose 0.01-1 µM; summary of the method: as §2
[11] = Intrinsic clearance in Sprague-Dawley rat liver microsomes assessed as rate constant […] up to 60 mins in presence of NADPH by LC-MS/MS analysis; format: ADME, Microsome; conditions: read-out: CLH
3T3-L1 [12] = experiment: Inhibition of mouse 3T3-L1 cells adipocyte differentiation assessed as reduction in adipogenic cocktail-induced C/EBPalpha mRNA expression after 24 hrs by RT-qPCR analysis; format: functional, cell-based; conditions: dose 0.01-1 µM; summary of the method: as §2
3T3-L1 [13] = experiment: Activation of AMPK pathway in adipogenic cocktail-induced mouse 3T3-L1 cells assessed as increase in phosphorylation AMPKalpha at Thr172 residue at 0.01 to 1 uM after 24 hrs by Western blot analysis; format: cell-based; conditions: filed as activator, dose 0.01-1 µM
Summary of the method: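 Confluent 3T3-L1 pre-adipocytes exposed to adipogenic cocktail for 24 h with or without compound (0, 0.01, 0.1, 1 µM); DMSO vehicle. Lysates analysed by SDS-PAGE/Western blot for pAMPKα (Thr-172), normalized to actin, Ctrl set as 1. N = 4 independent experiments.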

[14] = Stability in Sprague-Dawley rat liver microsomes assessed as remaining compound […] up to 60 mins in presence of NADPH by LC-MS/MS analysis; format: ADME, Microsome; conditions: read-out: Stabilty
[15] = Aqueous solubility in PBS buffer at pH 7.4 after 24 hrs; format: physicochemical
3T3-L1 [16] = experiment: Inhibition of mouse 3T3-L1 cells adipocyte differentiation assessed as reduction in adipogenic cocktail-induced C/EBPdelta mRNA expression after 24 hrs by RT-qPCR analysis; format: functional, cell-based; conditions: dose 0.01-1 µM; summary of the method: as §2
3T3-L1 [17] = experiment: Activation of AMPK pathway in mouse 3T3-L1 cells assessed as increase in number of mitochondria copy at 2 uM after 24 hrs in presence of compound C by mito-tracker staining based Confocal microscopic method
Summary of the method: (§3)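 3T3-L1 cells grown in DMEM with 10% FBS at 37 °C and 5% CO2. After treatment, cells were stained for 30 min at 37 °C in the dark with 1 µM Mito-Tracker plus Hoechst 33342 (1:1000) and imaged by confocal microscopy (excitation 633 and 405 nm). Mitochondrial copy number was also taken as the mtDNA/nDNA ratio by PCR (cytochrome C versus 18S rRNA).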

3T3-L1 [18] = experiment: Activation of AMPK pathway in mouse 3T3-L1 cells assessed as increase in number of mitochondria copy at 2 uM after 24 hrs by mito-tracker staining based Confocal microscopic method; conditions: filed as activator; summary of the method: as §3

| SMILES | Activity (3T3-L1 [1]) | Activity (3T3-L1 [2]) | also measured |
| --- | --- | --- | --- |
| CN(C)CCOc1nc(-c2[nH]c3ccccc3c2C=O)nc2ccccc12 | Dose-dependent effect |  |  |
| Cc1c(-c2nc(NCCN(C)C)c3ccccc3n2)[nH]c2ccccc12 | Dose-dependent effect | Active |  |
| O=Cc1c(-c2nc(NCCCN3CCCC3)c3ccccc3n2)[nH]c2ccccc12 | Dose-dependent effect |  | Activity (3T3-L1 [3]): 34.9% |
| CCN(CC)CCCCNc1nc(-c2[nH]c3ccc(OC)cc3c2C=O)nc2ccccc12 | Dose-dependent effect |  | k el at 1 h [4]: 4.5e-05 s⁻¹; Activity (3T3-L1 [5]): >=50%; Activity (3T3-L1 [6]): Active; half-life [7]: 4.28 h; Activity (3T3-L1 [8]): Non-Toxic; inhibition (3T3-L1 [9]): Dose-dependent effect; inhibition (3T3-L1 [10]): Dose-dependent effect; microsomal CLint [11]: 2.7 µL/min/mg; inhibition (3T3-L1 [12]): Dose-dependent effect; Activity (3T3-L1 [13]): Active; remaining at 1 h [14]: 84%; pEC50 (3T3-L1 [1]): 6.04; solubility at 24 h [15]: 65.9 µg/mL (≈ 148 µM); inhibition (3T3-L1 [16]): Dose-dependent effect |
| Cc1c(-c2nc(OCCCN3CCCC3)c3ccccc3n2)oc2ccccc12 | Dose-dependent effect | Active |  |
| Cc1c(-c2nc(NCCCN(C)C)c3ccccc3n2)sc2ccccc12 | Dose-dependent effect | Active |  |
| CCN(CC)CCCCNc1nc(-c2[nH]c3ccccc3c2C=O)nc2ccccc12 | Dose-dependent effect |  |  |
| Cc1c(-c2nc(OCCN3CCCC3)c3ccccc3n2)oc2ccccc12 | Dose-dependent effect | Active |  |
| NC(=O)c1ncn([C@@H]2O[C@H](CO)[C@@H](O)[C@H]2O)c1N |  |  | Activity (3T3-L1 [17]): inactive; Activity (3T3-L1 [18]): Active |
| O=Cc1c(-c2nc(NCCCN3CCCC3)c3ccccc3n2)oc2ccccc12 | Dose-dependent effect |  | Activity (3T3-L1 [3]): 88.7% |
| Cc1c(-c2nc(NCCCCN3CCCC3)c3ccccc3n2)sc2ccccc12 | Dose-dependent effect | Active |  |
| CN(C)CCCCOc1nc(-c2[nH]c3ccccc3c2C=O)nc2ccccc12 | Dose-dependent effect |  |  |
| COc1ccc2[nH]c(-c3nc(NCCCN4CCCC4)c4ccccc4n3)c(C=O)c2c1 | Dose-dependent effect |  |  |
| CCN(CC)CCSc1nc(-c2[nH]c3ccccc3c2C=O)nc2ccccc12 | Dose-dependent effect |  |  |
| CN(C)CCNc1nc(-c2oc3ccccc3c2C=O)nc2ccccc12 | Dose-dependent effect |  |  |
| CCN(CC)CCNc1nc(-c2[nH]c3ccccc3c2C)nc2ccccc12 | Dose-dependent effect | Active |  |
| COc1ccc2[nH]c(-c3nc(NCCN4CCCC4)c4ccccc4n3)c(C=O)c2c1 | Dose-dependent effect |  | k el at 1 h [4]: 0.00011 s⁻¹; Activity (3T3-L1 [5]): >=50%; Activity (3T3-L1 [6]): Active; half-life [7]: 1.75 h; Activity (3T3-L1 [8]): Non-Toxic; inhibition (3T3-L1 [9]): Dose-dependent effect; inhibition (3T3-L1 [10]): Dose-dependent effect; microsomal CLint [11]: 6.6 µL/min/mg; inhibition (3T3-L1 [12]): Dose-dependent effect; Activity (3T3-L1 [13]): Active; remaining at 1 h [14]: 66.6%; pEC50 (3T3-L1 [1]): 6.51; solubility at 24 h [15]: 56.4 µg/mL (≈ 136 µM); inhibition (3T3-L1 [16]): Dose-dependent effect |
| Cc1c(-c2nc(NCCCCN(C)C)c3ccccc3n2)[nH]c2ccccc12 | Dose-dependent effect | Active |  |
| Cc1c(-c2nc(NCCCN3CCCC3)c3ccccc3n2)[nH]c2ccccc12 | Dose-dependent effect | Active |  |
| CN(C)CCCCNc1nc(-c2oc3ccccc3c2C=O)nc2ccccc12 | Dose-dependent effect |  |  |

| SMILES | Activity (3T3-L1 [1]) | Activity (3T3-L1 [2]) | also measured |
| --- | --- | --- | --- |
| O=Cc1c(-c2nc(OCCN3CCCC3)c3ccccc3n2)[nH]c2ccccc12 | Dose-dependent effect |  |  |
| COc1ccc2[nH]c(-c3nc(NCCN(C)C)c4ccccc4n3)c(C=O)c2c1 | Dose-dependent effect |  |  |
| CN(C)CCCNc1nc(-c2c(C=O)c3ccccc3n2C)nc2ccccc12 | Dose-dependent effect |  | Activity (3T3-L1 [3]): 70.4% |
| Cc1c(-c2nc(OCCN(C)C)c3ccccc3n2)oc2ccccc12 | Dose-dependent effect | Active |  |
| Cc1c(-c2nc(NCCCN3CCCC3)c3ccccc3n2)sc2ccccc12 | Dose-dependent effect | Active |  |
| O=Cc1c(-c2nc(OCCCN3CCCC3)c3ccccc3n2)[nH]c2ccccc12 | Dose-dependent effect |  |  |
| Cc1c(-c2nc(NCCCN(C)C)c3ccccc3n2)[nH]c2ccccc12 | Dose-dependent effect | Active |  |
| Cc1c(-c2nc(NCCN3CCCC3)c3ccccc3n2)sc2ccccc12 | Dose-dependent effect | Active |  |
| O=Cc1c(-c2nc(NCCN3CCCC3)c3ccccc3n2)oc2ccccc12 | Dose-dependent effect |  |  |
| Cc1c(-c2nc(NCCN(C)C)c3ccccc3n2)sc2ccccc12 | Dose-dependent effect | Active |  |
| CN(C)CCCNc1nc(-c2c(C=O)c3ccccc3n2Cc2ccccc2)nc2ccccc12 | Dose-dependent effect |  | Activity (3T3-L1 [3]): 57.1% |
| Cc1c(-c2nc(OCCCN(C)C)c3ccccc3n2)oc2ccccc12 | Dose-dependent effect | Active |  |
| CN(C)CCCOc1nc(-c2[nH]c3ccccc3c2C=O)nc2ccccc12 | Dose-dependent effect |  |  |
| Cc1c(-c2nc(NCCN3CCCC3)c3ccccc3n2)[nH]c2ccccc12 | Dose-dependent effect | Active |  |
| CCN(CC)CCCCNc1nc(-c2[nH]c3ccccc3c2C)nc2ccccc12 | Dose-dependent effect | Active |  |
| CN(C)CCSc1nc(-c2[nH]c3ccccc3c2C=O)nc2ccccc12 | Dose-dependent effect |  |  |
| COc1ccc2[nH]c(-c3nc(NCCCN(C)C)c4ccccc4n3)c(C=O)c2c1 | Dose-dependent effect |  |  |
| CN(C)CCCNc1nc(-c2oc3ccccc3c2C=O)nc2ccccc12 | Dose-dependent effect |  |  |
| O=Cc1c(-c2nc(NCCCCN3CCCC3)c3ccccc3n2)[nH]c2ccccc12 | Dose-dependent effect |  | k el at 1 h [4]: 4.67e-05 s⁻¹; Activity (3T3-L1 [5]): >=50%; Activity (3T3-L1 [6]): Active; half-life [7]: 4.13 h; Activity (3T3-L1 [8]): Non-Toxic; inhibition (3T3-L1 [9]): Dose-dependent effect; inhibition (3T3-L1 [10]): Dose-dependent effect; microsomal CLint [11]: 2.8 µL/min/mg; inhibition (3T3-L1 [12]): Dose-dependent effect; Activity (3T3-L1 [13]): Active; remaining at 1 h [14]: 83.9%; pEC50 (3T3-L1 [1]): 6.29; solubility at 24 h [15]: 15.1 µg/mL (≈ 36.5 µM); inhibition (3T3-L1 [16]): Dose-dependent effect |
| Cc1c(-c2nc(OCCCCN(C)C)c3ccccc3n2)oc2ccccc12 | Dose-dependent effect | Active |  |
